Columns and labels:
[1] = tested on: Influenza A virus; test: Antiviral activity against Influenza A virus (A/Puerto Rico/8/34(H1N1)) infected in MDCK cells assessed as reduction in virus titer pretreated with cells for 1 hr followed by viral infection for 1 hr and subsequent unbound virion washout measured after 24 to 48 hrs by hemagglutination test; type: functional, organism-based, A/Puerto Rico/8/1934(H1N1)
Summary of the method: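 MDCK cells pre-incubated 1 h at 36 °C with compound in MEM containing 1 μg mL−1 trypsin, then infected with A/Puerto Rico/8/34 (H1N1), moi 0.01, for 1 h. Unbound virus washed off, then 24 h at 36 °C, 5% CO2. Supernatant titre read by hemagglutination after 48 h passage in MDCK, as % of untreated control. Triplicate wells; IC50 calculated.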

[2] = Selectivity index, ratio of CC50 for MDCK cells to IC50 for Influenza A virus (A/Puerto Rico/8/34(H1N1)) infected in MDCK cells; type: toxicity, cell-based; conditions: dog, read-out: Ratio CC50/IC50
[3] = tested on: Vaccinia virus; test: Antiviral activity against Vaccinia virus Copenhagen infected in African green monkey Vero cells assessed as inhibition of viral replication after 4 days by neural red dye-based spectrophotometric method; type: functional, organism-based, Orthopoxvirus vaccinia
[4] = Cytotoxicity against African green monkey Vero cells assessed as reduction in cell viability after 4 days by neural red dye-based spectrophotometric method; conditions: chlorocebus sabaeus
Summary of the method: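 Vero cell monolayers in DMEM with 2% fetal serum were given serial dilutions of compound, with no virus added. After 4 days the cells were stained with neutral red for 2 h, unbound dye was washed out and the cells were lysed. OD was read at 490 nm. CC50 in μM was derived from the OD data; three independent experiments, mean ± 95% confidence interval.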

[5] = Selectivity index, ratio of CC50 for African green monkey Vero cells to IC50 for Vaccinia virus Copenhagen infected in African green monkey Vero cells; type: toxicity; conditions: read-out: Ratio CC50/IC50
[6] = Cytotoxicity against MDCK cells assessed as reduction in cell viability after 48 hrs by MTT assay; type: cell-based, Canis lupus familiaris; conditions: dog
Summary of the method: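 MDCK cells were exposed to three-fold dilutions of compound in MEM (top 300–400 μg mL-1) for 48 h at 36 °C in 5% CO2, then washed twice with PBS. MTT ([…] in PBS) was added for 1 h and formazan was dissolved in DMSO. OD was read at 535 nm. Triplicate wells per concentration; CC50 was taken from OD versus concentration.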

[7] = tested on: Orthopoxvirus; test: Antiviral activity against Orthopoxvirus assessed as reduction in viral replication; type: functional, organism-based
[8] = Influenza A virus, A/Puerto Rico/8/1934(H1N1), MDCK, read-out: IC50
[9] = Orthopoxvirus vaccinia, Copenhagen, Vero, 96 h, read-out: IC50

## NC12CC3CC(CC(C3)C1)C2 [AMANTADINE]
[1]; [8]
  IC50: 64 µM
[2]
  selectivity ratio: 4

## CC1(C)[C@@H]2CC[C@@]1(C)/C(=N/NC(=O)c1ccc(Br)cc1)C2
[3]; [9]
  IC50: 11.1 µM
[4]
  CC50 at 96 h: 288 µM
[5]
  selectivity ratio: 26
[6]
  CC50 at 48 h: > 822 µM
[1]; [8]
  IC50: 219 µM
[2]
  selectivity ratio: 4

## CCCC(=O)N/N=C1\C[C@H]2CC[C@]1(C)C2(C)C
[3]; [9]
  IC50: 69.8 µM
[4]
  CC50 at 96 h: 854 µM
[5]
  selectivity ratio: 12
[6]
  CC50 at 48 h: > 1190 µM
[1]; [8]
  IC50: 794 µM
[2]
  selectivity ratio: 2

## CC12C=CC3(CN(c4ccccc4)C(=O)C3C1C(=O)N/N=C1\C[C@H]3CC[C@]1(C)C3(C)C)O2 (mixture of isomers)
[3]; [9]
  IC50: 6.2 µM
[4]
  CC50 at 96 h: 600 µM
[5]
  selectivity ratio: 97
[6]
  CC50 at 48 h: 277 µM
[1]; [8]
  IC50: 22 µM
[2]
  selectivity ratio: 12

## CC12C=CC3(O1)C(C(=O)N1CCCOC13)C2C(=O)N/N=C1\C[C@H]2CC[C@]1(C)C2(C)C (mixture of isomers)
[3]; vero
  IC50: Not Active
[4]
  CC50 at 96 h: > 250 µM
[6]
  CC50 at 48 h: > 721 µM
[1]; [8]
  IC50: 481 µM
[2]
  selectivity ratio: 2

## CC1CCN(CC(=O)N[C@@H]2C[C@H]3CC[C@]2(C)C3(C)C)CC1
[7]
  IC50: 2500 nM

## CC(N)C12CC3CC(CC(C3)C1)C2 (stereo not given) [RIMANTADINE]
[1]; [8]
  IC50: 67 µM
[2]
  selectivity ratio: 5

## CC1(C)[C@@H]2CC[C@@]1(C)[C@H](OC(=O)CCN1CCOCC1)C2
[7]
  IC50: 3500 nM

## CC1(C)[C@@H]2CC[C@@]1(C)/C(=N/NC(=O)c1ccco1)C2
[3]; [9]
  IC50: 38.7 µM
[4]
  CC50 at 96 h: 285 µM
[5]
  selectivity ratio: 7
[6]
  CC50 at 48 h: 1090 µM
[1]; [8]
  IC50: 325 µM
[2]
  selectivity ratio: 3

## Nc1ccn(C[C@@H](CO)OCP(=O)(O)O)c(=O)n1 [CIDOFOVIR]
[5]
  selectivity ratio: 12

## CCN1CC23C=CC(O2)C(C(=O)N/N=C2\C[C@H]4CC[C@]2(C)C4(C)C)C3C1=O (mixture of isomers)
[3]; vero
  IC50: Not Active
[4]
  CC50 at 96 h: > 250 µM
[6]
  CC50 at 48 h: 775 µM
[1]
  IC50: Not Active

## CC1(C)[C@@H]2CC[C@@]1(C)/C(=N/NC(=O)C(F)(F)F)C2
[3]; vero
  IC50: Not Active
[4]
  CC50 at 96 h: > 250 µM
[6]
  CC50 at 48 h: > 1080 µM
[1]
  IC50: Not Active

## CC12C=CC3(O1)C(C(=O)N1CCSC13)C2C(=O)N/N=C1\C[C@H]2CC[C@]1(C)C2(C)C (mixture of isomers)
[3]; vero
  IC50: Not Active
[4]
  CC50 at 96 h: > 250 µM

## CC12C=CC3(O1)C(C(=O)N1c4ccccc4SC13)C2C(=O)N/N=C1\C[C@H]2CC[C@]1(C)C2(C)C (mixture of isomers)
[3]; vero
  IC50: Not Active
[4]
  CC50 at 96 h: 67.2 µM
[6]
  CC50 at 48 h: 123 µM
[1]; [8]
  IC50: 36 µM
[2]
  selectivity ratio: 3

## COCCN1CC23C=CC(O2)C(C(=O)N/N=C2\C[C@H]4CC[C@]2(C)C4(C)C)C3C1=O (mixture of isomers)
[3]; vero
  IC50: Not Active
[4]
  CC50 at 96 h: > 250 µM
[6]
  CC50 at 48 h: 719 µM
[1]
  IC50: Not Active

## CC1(C)[C@@H]2CC[C@@]1(C)/C(=N/NC(=O)c1cccs1)C2
[3]; vero
  IC50: Not Active
[4]
  CC50 at 96 h: 362 µM
[6]
  CC50 at 48 h: 1030 µM
[1]
  IC50: Not Active

## CC1(C)[C@@H]2CC[C@@]1(C)/C(=N/NC(=O)c1ccccc1)C2
[3]; [9]
  IC50: 5.1 µM
[4]
  CC50 at 96 h: 1430 µM
[5]
  selectivity ratio: 280
[6]
  CC50 at 48 h: > 1050 µM
[1]; [8]
  IC50: 201 µM
[2]
  selectivity ratio: 5

## CC(=O)N/N=C1\C[C@H]2CC[C@]1(C)C2(C)C
[3]; vero
  IC50: Not Active
[4]
  CC50 at 96 h: > 250 µM

## CC12C=CC3(CN(Cc4ccccc4)C(=O)C3C1C(=O)N/N=C1\C[C@H]3CC[C@]1(C)C3(C)C)O2 (mixture of isomers)
[3]; vero
  IC50: Not Active
[4]
  CC50 at 96 h: > 250 µM
[6]
  CC50 at 48 h: 227 µM
[1]; [8]
  IC50: > 72 µM
[2]
  selectivity ratio: 3

## NC(=O)c1ncn([C@@H]2O[C@H](CO)[C@@H](O)[C@H]2O)n1 [RIBAVIRIN]
[6]
  CC50 at 48 h: > 2130 µM
[1]; [8]
  IC50: 30 µM
[2]
  selectivity ratio: 71

Source: ChEMBL document CHEMBL4368876, “Synthesis of d-(+)-camphor-based N-acylhydrazones and their antiviral activity” (Medchemcomm, 2018)
